Measured values from ChEMBL document CHEMBL4052805, “Discovery of novel 4(1H)-quinolone derivatives as potential antiproliferative and apoptosis inducing agents” (Bioorg Med Chem Lett, 2017).
Counter-ions that a name gives are not always drawn. Activity calls are given as the source filed them. No cut-off for these calls is given here.

Assays:
HeLa = test: Cytotoxicity against human HeLa cells assessed as reduction in cell viability after 24 hrs by MTT assay
PC-3 = test: Cytotoxicity against human PC3 cells assessed as reduction in cell viability after 24 hrs by MTT assay; conditions: PC-3, 24 h
BGC-823 = test: Cytotoxicity against human BGC823 cells assessed as reduction in cell viability after 24 hrs by MTT assay; conditions: BGC-823, 24 h
HEp-2 = test: Cytotoxicity against human Hep2 cells assessed as reduction in cell viability after 24 hrs by MTT assay; conditions: HEp-2, 24 h
HCT-8 = test: Cytotoxicity against human HCT8 cells assessed as reduction in cell viability after 24 hrs by MTT assay; conditions: HCT-8, 24 h
MCF7 = test: Cytotoxicity against human MCF7 cells assessed as reduction in cell viability after 24 hrs by MTT assay; conditions: MCF7, 24 h
HepG2 [1] = test: Cytotoxicity against human HepG2 cells assessed as reduction in cell viability after 24 hrs by MTT assay; conditions: HepG2, 24 h
[2] = target: Cellular tumor antigen p53 (Homo sapiens) (UniProt P04637); test: Activation of p53 in human HepG2 cells assessed as increase in p21 expression at 10 to 20 ug/ml after 24 hrs by Western blot analysis; format: cell-based
Sequence of Cellular tumor antigen p53 (Homo sapiens) (P04637 whole entry, looked up): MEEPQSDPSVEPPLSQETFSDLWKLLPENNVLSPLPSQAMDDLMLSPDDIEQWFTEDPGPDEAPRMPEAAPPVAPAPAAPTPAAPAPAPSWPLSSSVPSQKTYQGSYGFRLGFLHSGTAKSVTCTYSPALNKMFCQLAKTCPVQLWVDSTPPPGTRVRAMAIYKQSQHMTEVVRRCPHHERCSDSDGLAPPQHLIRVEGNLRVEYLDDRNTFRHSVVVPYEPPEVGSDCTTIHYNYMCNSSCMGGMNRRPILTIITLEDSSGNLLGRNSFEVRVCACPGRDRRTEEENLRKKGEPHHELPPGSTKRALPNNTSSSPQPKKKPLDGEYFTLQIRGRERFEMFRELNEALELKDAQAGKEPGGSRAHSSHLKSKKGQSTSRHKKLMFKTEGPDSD

HepG2 [3] = test: Induction of apoptosis in human HepG2 cells assessed as late apoptotic cells at 10 ug/ml after 24 hrs by annexin V-FITC/propidium iodide staining based flow cytometry (reference value: 3.50%); format: functional
HepG2 [4] = test: Induction of apoptosis in human HepG2 cells assessed as increase in Bak protein expression at 10 to 20 ug/ml after 24 hrs by Western blot analysis; format: functional, cell-based
HepG2 [5] = test: Induction of apoptosis in human HepG2 cells after 24 hrs by annexin V-FITC/propidium iodide staining based flow cytometry; format: functional, cell-based
HepG2 [6] = test: Induction of DNA damage in human HepG2 cells assessed as increase in caspase-3 level after 24 hrs by Western blot analysis; format: functional, cell-based
HepG2 [7] = test: Induction of apoptosis in human HepG2 cells assessed as viable cells at 20 ug/ml after 24 hrs by annexin V-FITC/propidium iodide staining based flow cytometry (reference value: 89.59%); format: functional; conditions: HepG2, 24 h, read-out: Activity
HepG2 [8] = test: Downregulation of CDK1 expression in human HepG2 cells after 24 hrs by Western blot analysis; format: functional, cell-based
HepG2 [9] = test: Induction of DNA damage in human HepG2 cells assessed as increase in PARP level after 24 hrs by Western blot analysis; format: functional, cell-based
HepG2 [10] = test: Induction of apoptosis in human HepG2 cells assessed as viable cells at 10 ug/ml after 24 hrs by annexin V-FITC/propidium iodide staining based flow cytometry (reference value: 89.59%); format: functional; conditions: HepG2, 24 h, read-out: Activity
HepG2 [11] = test: Induction of apoptosis in human HepG2 cells assessed as necrotic cells at 20 ug/ml after 24 hrs by annexin V-FITC/propidium iodide staining based flow cytometry (reference value: 0.36%); format: functional
HepG2 [12] = test: Downregulation of cyclin B1 expression in human HepG2 cells after 24 hrs by Western blot analysis; format: functional, cell-based
[13] = target: Cellular tumor antigen p53 (Homo sapiens) (UniProt P04637); test: Activation of p53 (unknown origin) transfected in human HepG2 cells at 4 uM after 24 hrs by dual-luciferase assay relative to control; format: cell-based
Method in brief: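 HepG2 cells transfected with the pathway reporter for 24 h, then exposed to 4 μM compound for a further 24 h; reporter activity read by dual-luciferase assay.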

HepG2 [14] = test: Induction of apoptosis in human HepG2 cells assessed as early apoptotic cells at 20 ug/ml after 24 hrs by annexin V-FITC/propidium iodide staining based flow cytometry (reference value: 6.56%); format: functional
HepG2 [15] = test: Anticlonogenic activity against human HepG2 cells at 10 uM treated for 24 hrs measured after 6 days by crystal violet staining based assay; format: functional, cell-based
HepG2 [16] = test: Induction of apoptosis in human HepG2 cells assessed as necrotic cells at 10 ug/ml after 24 hrs by annexin V-FITC/propidium iodide staining based flow cytometry (reference value: 0.36%); format: functional
HepG2 [17] = test: Induction of apoptosis in human HepG2 cells assessed as late apoptotic cells at 20 ug/ml after 24 hrs by annexin V-FITC/propidium iodide staining based flow cytometry (reference value: 3.50%); format: functional
HepG2 [18] = test: Induction of apoptosis in human HepG2 cells assessed as early apoptotic cells at 10 ug/ml after 24 hrs by annexin V-FITC/propidium iodide staining based flow cytometry (reference value: 6.56%); format: functional
HepG2 [19] = test: Antiproliferative activity against human HepG2 cells up to 100 uM by CCK-8 assay; format: functional, cell-based; conditions: TDE = time-dependent effect
Method in brief: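 HepG2 cells were seeded and left 24 h, then treated with a range of compound concentrations for 24 h. Viability was read by CCK-8 assay.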

HepG2 [20] = test: Cell cycle arrest in human HepG2 cells assessed as accumulation at G2/M phase after 24 hrs by propidium iodide staining based flow cytometry; format: functional
HepG2 [21] = test: Increase in p53 expression in human HepG2 cells at 10 to 20 ug/ml after 24 hrs by Western blot analysis; format: functional, cell-based

NCCCNC(=O)c1cn(Cc2ccccc2)c2cc(Cl)ccc2c1=O
IC50 (HeLa): 4.54 µM
IC50 (PC-3): 9.12 µM
IC50 (BGC-823): 6.71 µM
IC50 (HEp-2): 8.31 µM
IC50 (HCT-8): 14.5 µM
IC50 (MCF7): 5.02 µM
IC50 (HepG2 [1]): 5.42 µM

CCCCn1cc(C(=O)NCCCN)c(=O)c2ccc(Cl)cc21
IC50 (HeLa): 15 µM
IC50 (PC-3): 12 µM
IC50 (BGC-823): 16.6 µM
IC50 (HEp-2): 21.7 µM
IC50 (HCT-8): 22.3 µM
IC50 (MCF7): 12.6 µM
IC50 (HepG2 [1]): 5.23 µM

COc1cccc2c1C(=O)c1c(O)c3c(c(O)c1C2=O)C[C@@](O)(C(=O)CO)C[C@@H]3O[C@H]1C[C@H](N)[C@H](O)[C@H](C)O1 [DOXORUBICIN HYDROCHLORIDE]
IC50 (HeLa): < 1 µM
IC50 (PC-3): < 1 µM
IC50 (BGC-823): < 1 µM
IC50 (HEp-2): < 1 µM
IC50 (HCT-8): < 1 µM
IC50 (MCF7): < 1 µM
IC50 (HepG2 [1]): < 1 µM

C=CCn1cc(C(=O)NCCCN)c(=O)c2ccc(Cl)cc21
IC50 (HeLa): 22.4 µM
IC50 (PC-3): 13.2 µM
IC50 (BGC-823): 20 µM
IC50 (HEp-2): 36.5 µM
IC50 (HCT-8): 34.7 µM
IC50 (MCF7): 31.6 µM
IC50 (HepG2 [1]): 17 µM

CCn1cc(C(=O)NCCCN)c(=O)c2ccc(Cl)cc21
IC50 (HeLa): 20 µM
IC50 (PC-3): 12.6 µM
IC50 (BGC-823): 30.2 µM
IC50 (HEp-2): 28.2 µM
IC50 (HCT-8): 31.6 µM
IC50 (MCF7): 35.5 µM
IC50 (HepG2 [1]): 13.8 µM

Cl.NCCCNC(=O)c1cn(CCCc2ccccc2)c2cc(Cl)ccc2c1=O
Activity [2]: Active
IC50 (HeLa): 2.31 µM
Activity (HepG2 [3]): 3.71%
IC50 (PC-3): 6.92 µM
Activity (HepG2 [4]): Active
IC50 (BGC-823): 3.2 µM
Activity (HepG2 [5]): Dose-dependent effect
IC50 (HEp-2): 3.24 µM
IC50 (HCT-8): 6.03 µM
Activity (HepG2 [6]): Dose-dependent effect
viability at 20 µg/mL (HepG2 [7]): 66.3%
Activity (HepG2 [8]): Dose-dependent effect
Activity (HepG2 [9]): Dose-dependent effect
viability at 10 µg/mL (HepG2 [10]): 88.5%
Activity (HepG2 [11]): 4.5%
Activity (HepG2 [12]): Dose-dependent effect
IC50 (MCF7): 3.12 µM
fold change (FC) [13]: 1.5
Activity (HepG2 [14]): 10.72%
Activity (HepG2 [15]): Active
IC50 (HepG2 [1]): < 1 µM
Activity (HepG2 [16]): 0.75%
Activity (HepG2 [17]): 18.44%
Activity (HepG2 [18]): 7.01%
Activity (HepG2 [19]): Tde
Activity (HepG2 [20]): Dose-dependent effect
Activity (HepG2 [21]): Active

Oc1ccnc2cc(Cl)ccc12
IC50 (HeLa): > 50 µM
IC50 (PC-3): > 50 µM
IC50 (BGC-823): > 50 µM
IC50 (HEp-2): > 50 µM
IC50 (HCT-8): > 50 µM
IC50 (MCF7): > 50 µM
IC50 (HepG2 [1]): > 50 µM
